Test results as given in PMC9826439 (Chemistry (Weinheim an Der Bergstrasse, Germany), 2022).

What was measured:
rhodesain = rhodesain (Trypanosoma brucei rhodesiense, UniProt Q95PM0); settings: E-64 15 µM preincubated 37 °C 15 min, then ABP 7 15 µM
[1] = target: rhodesain-like proteases (TbCatLs) in T. b. brucei cell lysate (Trypanosoma brucei brucei, UniProt P14658); assay: Competition profiling assay with ABP 7, T. b. brucei cell lysate; format: biochemical; settings: T. b. brucei cell lysate 80 μg protein; inhibitor 0.016–10 μM, then ABP 7 5 μM
human cathepsin L = human cathepsin L (Homo sapiens, UniProt P07711); assay: Cathepsin L inhibition assay; format: biochemical; settings: ratio of k inac/K i values
Method in brief: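 Commercial human cathepsin; inactivation progress curves recorded for 60 min at five test-compound concentrations, in duplicate. pNA substrates were read at 405 nm (cuvette) and AMC substrates at λex 360/λem 460 nm. kobs came from a non-linear progress-curve fit, and kinac/Ki from a kobs vs [I] fit corrected by [S]/Km. Remaining activity was taken at 5 μM. SR is the ratio of rhodesain to cathepsin kinac/Ki.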

human cathepsin L, sequence (P07711 114-333): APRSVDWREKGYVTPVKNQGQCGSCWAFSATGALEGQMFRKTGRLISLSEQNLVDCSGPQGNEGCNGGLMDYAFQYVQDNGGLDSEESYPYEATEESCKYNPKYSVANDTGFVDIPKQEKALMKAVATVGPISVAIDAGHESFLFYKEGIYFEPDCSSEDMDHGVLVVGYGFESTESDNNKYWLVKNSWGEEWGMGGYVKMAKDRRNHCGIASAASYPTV
rhodesain-like proteases (TbCatLs) in T. b. brucei cell lysate, sequence (P14658 126-450): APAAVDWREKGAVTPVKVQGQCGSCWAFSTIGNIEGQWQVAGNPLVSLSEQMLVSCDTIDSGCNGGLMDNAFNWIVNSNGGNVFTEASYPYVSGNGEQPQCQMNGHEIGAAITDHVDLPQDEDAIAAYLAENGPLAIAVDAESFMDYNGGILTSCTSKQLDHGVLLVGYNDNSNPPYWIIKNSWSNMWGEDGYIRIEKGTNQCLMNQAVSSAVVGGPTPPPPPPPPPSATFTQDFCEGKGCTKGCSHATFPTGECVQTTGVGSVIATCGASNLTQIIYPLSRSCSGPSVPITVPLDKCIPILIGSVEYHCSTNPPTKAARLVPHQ
rhodesain, sequence (Q95PM0 126-340 limits assumed): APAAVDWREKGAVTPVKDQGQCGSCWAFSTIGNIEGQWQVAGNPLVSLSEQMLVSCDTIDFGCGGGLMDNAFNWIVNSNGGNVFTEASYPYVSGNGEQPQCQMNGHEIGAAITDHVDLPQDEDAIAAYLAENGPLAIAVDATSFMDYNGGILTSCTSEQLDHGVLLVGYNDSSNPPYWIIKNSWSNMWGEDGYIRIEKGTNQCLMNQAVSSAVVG

generation of the fluorescent rhodesain-7 adduct (rhodesain) | concentration at which significantly lowered ABP 7 labeling signal was observed [1] [nM] | selectivity ratio (SR rhodesain/cathepsin L) (human cathepsin L) | Compound
completely abolished | – | – | CC(C)C[C@H](NC(=O)[C@H]1O[C@@H]1C(=O)O)C(=O)NCCCCN=C(N)N [E‐64]
– | 80 | 23.8 | Cc1ccc(C[C@H](NC(=O)OC(C)(C)C)C(=O)NC/C=C/S(=O)(=O)c2ccccc2)cc1 [Compound 2, (S,E)‐tert‐Butyl 1‐oxo‐1‐(3‐(phenylsulfonyl)allylamino)‐3‐p‐tolylpropan‐2‐ylcarbamate]
